These results are taken from ChEMBL document CHEMBL1133468, “New diarylmethylpiperazines as potent and selective nonpeptidic delta opioid receptor agonists with increased In vitro metabolic stability” (J Med Chem, 2000).

pEC50, pIC50: −log10 of the molar value.

Series [1] deals with T1, Delta-type opioid receptor (Homo sapiens, UniProt P41143). Put plainly: Binding affinity against human opioid receptor delta 1 using [125I]-[D-Ala2]-deltorphin II as radioligand.
The nature of series [2]: Maximal efficacy (Emax value). Type of series: functional. Summed up:
(§1)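 GTPγ35S binding on P2 membranes of HEK-293S cells stably expressing human δ receptor (9.7 pmol/mg protein). Filtration after 1 h. Stimulated binding set with 3 µM SNC-80. %Emax from 3-parameter logistic fit.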

The target in series [3] is Kappa-type opioid receptor (Homo sapiens, UniProt P41145). Put plainly: Binding affinity against cloned human Opioid receptor kappa 1 using [125I]-D-Pro10-dynorphin A[1-11] as radioligand.
Chain of Kappa-type opioid receptor (P41145 whole entry): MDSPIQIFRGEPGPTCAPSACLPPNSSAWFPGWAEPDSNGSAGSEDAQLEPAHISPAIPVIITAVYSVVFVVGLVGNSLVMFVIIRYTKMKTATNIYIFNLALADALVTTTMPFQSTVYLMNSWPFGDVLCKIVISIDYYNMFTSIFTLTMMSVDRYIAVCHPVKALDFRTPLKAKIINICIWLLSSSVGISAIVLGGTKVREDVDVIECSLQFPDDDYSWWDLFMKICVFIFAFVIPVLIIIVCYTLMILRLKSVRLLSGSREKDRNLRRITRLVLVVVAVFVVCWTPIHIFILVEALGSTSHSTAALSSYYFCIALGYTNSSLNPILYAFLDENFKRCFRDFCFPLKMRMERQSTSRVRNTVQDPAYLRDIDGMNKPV
Series [4] deals with T1, Delta-type opioid receptor. Put plainly: Agonist potency was measured using GTP gamma-[35S] binding assay.
The next series concerns the target Mu-type opioid receptor (Homo sapiens, UniProt P35372). Briefly: Binding affinity against cloned human Opioid receptor mu 1 using [125I]FK33824 as radioligand.
A short description of series [5]: Emax value was determined. Summed up: as §1
Series [6] can be described thus: Metabolic stability at a concentration of 100 uM in rat liver microsomes after 1 hr incubation. The format is ADME. Summed up: (§2)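 Substrate at 10 or 100 µM final (1% DMSO) with rat liver microsomes (0.4 mg/mL protein), 1 mM NADPH, 100 mM phosphate pH 7.4, 37 °C with gentle shaking, in duplicate. Reaction started by NADPH and stopped at 0 and 60 min with ice-cold acetonitrile. After centrifugation, supernatant analysed by LC-MS for % parent remaining. Controls omitted microsomes or NADPH.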

Series [7] in a line: Metabolic stability at a concentration of 10 uM in rat liver microsomes after 1 hr incubation. The format is ADME. Summed up:
as §2

T1 sequence (P41143 whole entry): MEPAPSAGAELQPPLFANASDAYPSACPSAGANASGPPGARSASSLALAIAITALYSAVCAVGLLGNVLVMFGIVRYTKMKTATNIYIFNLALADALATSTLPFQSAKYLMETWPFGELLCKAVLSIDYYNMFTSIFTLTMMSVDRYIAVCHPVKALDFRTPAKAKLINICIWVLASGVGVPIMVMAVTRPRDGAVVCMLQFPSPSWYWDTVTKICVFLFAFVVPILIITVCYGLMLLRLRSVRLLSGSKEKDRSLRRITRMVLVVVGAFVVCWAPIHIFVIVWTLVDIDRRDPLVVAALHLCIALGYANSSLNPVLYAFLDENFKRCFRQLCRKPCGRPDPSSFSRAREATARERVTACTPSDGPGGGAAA
Chain of Mu-type opioid receptor (P35372 whole entry): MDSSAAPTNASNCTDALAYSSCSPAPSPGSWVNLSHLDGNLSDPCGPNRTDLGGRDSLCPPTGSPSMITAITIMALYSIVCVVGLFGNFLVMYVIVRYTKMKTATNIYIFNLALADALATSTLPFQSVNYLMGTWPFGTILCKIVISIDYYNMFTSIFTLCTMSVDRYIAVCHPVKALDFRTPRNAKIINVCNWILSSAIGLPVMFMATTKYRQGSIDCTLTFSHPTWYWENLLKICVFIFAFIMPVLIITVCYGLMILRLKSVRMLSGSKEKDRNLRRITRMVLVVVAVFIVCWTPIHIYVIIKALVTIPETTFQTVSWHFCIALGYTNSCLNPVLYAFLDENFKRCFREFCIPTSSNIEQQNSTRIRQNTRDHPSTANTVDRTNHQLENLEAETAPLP

As to `CN1CCc2cc(-c3ccc(C(c4ccccc4)N4CCNCC4)cc3)ccc2C1=O` (centres undefined), in series [1], the pIC50 is 5.78.
In the case of `CCN(CC)C(=O)c1ccc(C(c2cccc(OC)c2)N2CC(C)NCC2(C)C)cc1` (centres undefined), the maximum response (Emax) in series [2] came out at 94%. The pIC50 in series [3] was less than 5.00; in series [1], 7.27; on Mu-type opioid receptor, 6.55. Also, the pEC50 in series [4] is 6.56.
As for `CCN(CC)C(=O)c1ccc(C(c2ccccc2)N2CCN(CC3CC3)CC2)cc1` (centres undefined), the figures for the pIC50 (in series [3]; in series [1]; on Mu-type opioid receptor) were less than 5.25, 7.45 and 5.62, respectively.
For the molecule `COC(=O)c1ccc(C(c2ccccc2)N2CCNCC2)cc1` (centres undefined), the negative-log IC50 (pIC50) in series [1] was 6.51.
For the molecule `CCN(CC)C(=O)c1ccc(C(c2ccccc2)N2CCOCC2)cc1` (centres undefined), the pIC50 in series [1] was less than 5.00.
In the case of `CCN(CC)S(=O)(=O)c1ccc(C(c2ccccc2)N2CCNCC2)cc1` (centres undefined), the maximal response (Emax) in series [2] is 110%. For the same molecule, the pEC50 in series [4] was 6.20. In series [1], this molecule had a pIC50 of 7.42.
In series [2], `CCN(CC)C(=O)c1ccc(C(c2cccc(OC)c2)N2CCNCC2)cc1` (centres undefined) came in with a maximal response (Emax) of 109%. The pIC50 in series [3] is less than 5.00; in series [1], 7.61; on Mu-type opioid receptor, 5.28. Further, the pEC50 in series [4] is 7.38.
Regarding `c1ccc(C(c2ccc(-c3nnn[nH]3)cc2)N2CCNCC2)cc1` (centres undefined), the pIC50 in series [1] is 6.60.
For the molecule `CCN(CC)C(=O)c1ccc(C(c2ccccc2)N2CCCNCC2)cc1` (centres undefined), the Emax in series [2] was 96%. In addition, the negative-log IC50 (pIC50) in series [3] was 5.34; in series [1] it was 7.71; at Mu-type opioid receptor, 5.64. In series [4], this molecule showed a negative logarithm of the EC50 (pEC50) of 6.52.
For the molecule `CCN(CC)C(=O)c1ccc(C(c2ccc(Cl)cc2)N2CCNCC2)cc1` (centres undefined), in series [2], the maximal response (Emax) came to 107%. Further, the pIC50 in series [3] was less than 5.00; in series [1] it was 7.71; on Mu-type opioid receptor, 5.27. In series [4], this molecule gave a pEC50 of 6.95.
Turning to `CCN(CC)C(=O)c1ccc(C(c2ccc3cccnc3c2)N2CCNCC2)cc1` (centres undefined), the results for the pIC50 (in series [3]; in series [1]; on Mu-type opioid receptor) were 5.50, 8.96 and 5.99, respectively. In series [4], this molecule showed a pEC50 of 8.16. Moreover, the Emax in series [5] is reported as 100%.
For `CCN(CC)C(=O)c1ccc(C(c2cccc(F)c2)N2CCNCC2)cc1` (centres undefined), the Emax in series [2] worked out at 97%. In addition, the negative logarithm of the IC50 (pIC50) in series [3] is less than 5.00; in series [1] it was 8.35; on Mu-type opioid receptor, 5.25. This molecule had a pEC50 in series [4] of 7.27.
The molecule `CC(=O)c1ccc(C(c2ccccc2)N2CCNCC2)cc1` (centres undefined) had a pIC50 in series [1] of 5.98.
For `CCN(CC)C(=O)c1ccc(C(c2ccccc2)N2CCN(C)CC2)cc1` (centres undefined), the Emax in series [2] turned out to be 58%. Moreover, the pIC50 in series [3] was 5.16; in series [1], 7.39; on Mu-type opioid receptor, less than 5.00. The same molecule showed a pEC50 in series [4] of 6.68.
On to `CCN(CC)C(=O)c1ccc(C(c2ccc(OC)cc2)N2CCNCC2)cc1` (centres undefined), for which the maximal response (Emax) in series [2] is 90%. The pIC50 in series [3] was less than 5.00; in series [1], 8.09; at Mu-type opioid receptor, 5.34. In series [4], the negative-log EC50 (pEC50) is 6.73.
`NC(=O)c1ccc(C(c2ccccc2)N2CCNCC2)cc1` (centres undefined) had a negative logarithm of the IC50 (pIC50) in series [1] of 6.29.
`CCN(CC)C(=O)c1ccc(C(c2cccc(OC)c2)N2CC(C)(C)NCC2C)cc1` (centres undefined) yielded a maximal response (Emax) in series [2] of 100%. In addition, the pIC50 in series [3] was less than 5.00; in series [1], 8.07; on Mu-type opioid receptor, 6.21. The molecule further gave a negative logarithm of the EC50 (pEC50) in series [4] of 7.98.
In series [2], `C=CCN1C[C@H](C)N([C@H](c2ccc(C(=O)N(CC)CC)cc2)c2cccc(OC)c2)C[C@H]1C` gave an Emax of 100%.
As to `C=CCN1C[C@H](C)N([C@H](c2ccc(C(=O)N(CC)CC)cc2)c2cccc(O)c2)C[C@H]1C`, the Emax in series [2] is 98%. In addition, the negative-log IC50 (pIC50) was 7.70 in series [3] and 8.68 on Mu-type opioid receptor. This molecule also gave a pEC50 in series [4] of 9.92. In series [6], this molecule displayed a share remaining at 1 h, 100 µM of 59%. Besides, the amount remaining at 1 h, 10 µM in series [7] was 4%.
In series [2], `CCN(CC)C(=O)c1ccc(C(c2ccc(C)cc2)N2CCNCC2)cc1` (centres undefined) came in with an Emax of 84%. Besides, the negative logarithm of the IC50 (pIC50) is less than 5.00 in series [3], 8.07 in series [1] and 5.15 on Mu-type opioid receptor. The molecule further had a pEC50 in series [4] of 7.11.
Consider `CCN(CC)Cc1ccc(C(c2ccccc2)N2CCNCC2)cc1` (centres undefined), for which the pIC50 in series [1] is 6.26.
The same measure, in the same setting: with `CC(C)(O)c1ccc(C(c2ccccc2)N2CCNCC2)cc1` (centres undefined) the figure was 6.39.
For `CCN(CC)C(=O)c1ccc(C(C2CCCCC2)N2CCNCC2)cc1` (centres undefined), the negative-log IC50 (pIC50) was 6.14 in series [3], 7.01 in series [1] and 6.73 on Mu-type opioid receptor.
Molecule `O=C(O)c1ccc(C(c2ccccc2)N2CCNCC2)cc1` (centres undefined) had a pIC50 in series [1] of 6.39.
`CCN(CC)C(=O)c1ccc(C(c2ccccc2)C2CCNCC2)cc1` (centres undefined) had a maximal response (Emax) in series [2] of 97%. Further, the pIC50 (in series [3]; at Mu-type opioid receptor) was less than 5.00 each time.
As to `CCN(CC)C(=O)c1ccc(C(c2ccc3ccccc3c2)N2CCNCC2)cc1` (centres undefined), the Emax in series [2] was 110%. Also, the pIC50 is less than 5.00 in series [3], 8.12 in series [1] and 5.57 at Mu-type opioid receptor. For the same molecule, the pEC50 in series [4] is 7.30.
In the case of `C=CCN1CCN(C(c2ccccc2)c2ccc(C(=O)N(CC)CC)cc2)CC1` (centres undefined), the Emax in series [2] was 109%. Moreover, the pIC50 is 5.12 in series [3], 7.80 in series [1] and 5.30 at Mu-type opioid receptor. In series [4], this molecule gave a pEC50 of 7.48.
The molecule `CCN(CC)C(=O)c1ccc(C(c2cccc3c2OC(C)(C)C3)N2CCNCC2)cc1` (centres undefined) registered an Emax in series [2] of 101%. In addition, the figures for the negative logarithm of the IC50 (pIC50) (in series [3]; in series [1]; on Mu-type opioid receptor) were less than 5.12, 8.94 and 6.11, respectively. The same molecule showed a negative logarithm of the EC50 (pEC50) in series [4] of 8.15. In series [6], this molecule gave a share remaining at 1 h, 100 µM of 93%. In addition, the fraction remaining at 1 h, 10 µM in series [7] stood at 43%.
`CCN(CC)C(=O)c1ccc(C(c2ccc3ncccc3c2)N2CCNCC2)cc1` (centres undefined) gave a pIC50 in series [1] of 7.21.
`CCN(CC)C(=O)c1ccc(C(c2cccc3cccnc23)N2CCNCC2)cc1` (centres undefined) had a maximum response (Emax) in series [2] of 104%. Besides, the values for the pIC50 (in series [3]; in series [1]; on Mu-type opioid receptor) were 5.15, 9.29 and 6.20, respectively. The negative-log EC50 (pEC50) in series [4] is 8.44. In addition, the share remaining at 1 h, 100 µM in series [6] is 83%. Besides, the fraction remaining at 1 h, 10 µM in series [7] was determined as 52%.
`CCN(CC)C(=O)c1ccc(C(c2ccnc3ccccc23)N2CCNCC2)cc1` (centres undefined) showed a pIC50 in series [1] of 6.88.
In the case of `CCN(CC)C(=O)c1ccc(C(c2cccc3ccccc23)N2CCNCC2)cc1` (centres undefined), the Emax in series [2] amounted to 99%. Also, the pIC50 in series [3] is 5.31; in series [1], 8.63; at Mu-type opioid receptor, 6.11. The same molecule showed a negative logarithm of the EC50 (pEC50) in series [4] of 7.74.
In the case of `CCN(CC)C(=O)c1ccc(C(c2ccccc2)N2CCNCC2)cc1` (centres undefined), in series [2], the Emax is 104%. In addition, in series [6], the fraction remaining at 1 h, 100 µM came out at 89%. The molecule also displayed a fraction remaining at 1 h, 10 µM in series [7] of 60%.
`N#Cc1ccc(C(c2ccccc2)N2CCNCC2)cc1` (centres undefined) had a pIC50 in series [1] of 5.89.
Consider `CCN(CC)C(=O)c1ccc(C(c2cccc3cnccc23)N2CCNCC2)cc1` (centres undefined), for which the maximal response (Emax) in series [2] was determined as 106%. For the same molecule, the pIC50 in series [3] was less than 5.00; in series [1], 8.39; on Mu-type opioid receptor it was 5.83. The pEC50 in series [4] is 7.26.
With `CCCCN1CCN(C(c2ccccc2)c2ccc(C(=O)N(CC)CC)cc2)CC1` (centres undefined), the pIC50 is less than 5.00 in series [3], 7.54 in series [1] and 6.31 on Mu-type opioid receptor.
In series [1], `CCN(CC)C(=O)c1ccc(C(c2ccccc2)N2CCCCC2)cc1` (centres undefined) gave a negative logarithm of the IC50 (pIC50) of 5.65.
Turning to `CN(C)C(=O)c1ccc(C(c2ccccc2)N2CCNCC2)cc1` (centres undefined), in series [1], the pIC50 was 7.22.
As to `CCN(CC)C(=O)c1ccc(C(c2ccccc2)N(C)CCNC)cc1` (centres undefined), the values for the pIC50 (in series [3]; in series [1]; at Mu-type opioid receptor) were less than 5.00, 7.04 and 5.16, respectively.
On to `CCC(CC)C(=O)c1ccc(C(c2ccccc2)N2CCNCC2)cc1` (centres undefined), for which the pIC50 in series [1] is 7.00.
In turn, `CCN(CC)C(=O)c1ccc(C(c2ccc3cc[nH]c3c2)N2CCNCC2)cc1` (centres undefined) had an Emax in series [2] of 105%. Moreover, the pIC50 in series [3] is 5.40; in series [1], 8.17; on Mu-type opioid receptor, 5.65. In series [4], this molecule gave a pEC50 of 7.35.
`CCN(CC)C(=O)c1ccc(C(c2ccccc2)N2CCN(C(C)=O)CC2)cc1` (centres undefined): the pIC50 in series [1] was less than 5.70.
In series [1], `CCNC(=O)c1ccc(C(c2ccccc2)N2CCNCC2)cc1` (centres undefined) showed a pIC50 of 6.76.
